Molecules are shown by their SMILES. Activity calls are given as the source filed them. The rule behind the calls is not given here.

We go through 56 compounds from ChEMBL document CHEMBL3627703, “Synthetic, structural mimetics of the β-hairpin flap of HIV-1 protease inhibit enzyme function” (Bioorg Med Chem, 2015).

One series has as its target Protease (Human immunodeficiency virus 1, UniProt Q9YQ12). The experiment in a line: Inhibition of recombinant HIV-1 protease expressed in Escherichia coli using Arg-Glu (EDANS)-Ser-Gln-Asn-Tyr-Pro-Ile-Val-Gln Lys(DABCYL)-Arg as substrate by spectrofluorometric analysis. The procedure, abridged:
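Recombinant HIV-1 PR refolded from E. coli inclusion bodies, active concentration set by active-site titration, final 30–40 nM. Assay at 25 °C in 10 mM sodium acetate, 1 M NaCl, 2% DMSO, pH 5.0. Fluorogenic substrate at 16.7 μM, inhibitor 0–200 μM (20 mM DMSO stocks). Hydrolysis followed at excitation 340 / emission 490 nm. Ki from fitting to tight-binding competitive inhibition equations.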

Series [1] deals with Human immunodeficiency virus 1. The experiment in a line: Antiviral activity against HIV-1 infected in human TZM-bl cells assessed as inhibition of viral replication at 50 to 100 uM by luciferase reporter assay. In kind it is functional, organism-based. In general terms: A reporter such as luciferase makes a cellular process visible.
The test system of series [2] is MT4. The experiment in a line: Cytotoxicity against human MT4 cells assessed as viable cells at 50 uM after 3 days by tryptan blue dye assay. In kind it is cell-based. The note with it: mt4, 72 h. The procedure, abridged:
(§1)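 MT-4 cells seeded at 2 × 10⁵ cells/ml in RPMI with 10% heat-inactivated FBS, carrying carrier alone or inhibitor at 10, 50 or 100 μM (0.25% DMSO final), 37 °C, 5% CO₂. Viable cells counted by trypan blue exclusion after three days; triplicate.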

In series [3] the test system is MT4. The experiment in a line: Cytotoxicity against human MT4 cells assessed as viable cells at 100 uM after 3 days by tryptan blue dye assay. In kind it is cell-based. The note with it: mt4, 72 h. The procedure, abridged: as §1

Chain of Protease (Q9YQ12 whole entry): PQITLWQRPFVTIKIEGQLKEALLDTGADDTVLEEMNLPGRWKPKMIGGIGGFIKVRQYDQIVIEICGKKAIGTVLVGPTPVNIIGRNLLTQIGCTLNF

With `CC1=N[C@@H](C)C(=O)Nc2cc(C(=O)O)ccc21`, the Ki (as a rule, the dissociation constant of the complex between target and ligand, obtained from inhibition or displacement) at Protease was over 200 µM. The same measure, in the same setting: the value for `CC1=N[C@H](CC(C)C)C(=O)N(CC(=O)N2CCN(C(=O)OCC3c4ccccc4-c4ccccc43)CC2)c2cc(C(=O)O)ccc21` was 49 µM; that for `CC(C)C[C@H]1N=C(c2ccccc2)c2ccc(C(=O)OC(C)(C)C)cc2N(Cc2ccc(C3CCCCC3)cc2)C1=O` was 88 µM; that for `CC1=N[C@H](CC(C)C)C(=O)N(Cc2ccccc2)c2cc(C(=O)O)ccc21` was over 200 µM. The same measure, in the same setting: then `CC1=N[C@@H](Cc2ccccc2)C(=O)Nc2cc(C(=O)OC(C)(C)C)ccc21`, with 64 µM. Same read-out and setting: the value for `CCCCCCCCCCNC(=O)CN1C(=O)[C@@H](CC(C)C)N=C(C)c2ccc(C(=O)OC(C)(C)C)cc21` was over 200 µM.

With `CC1=N[C@H](CC(C)C)C(=O)N(Cc2ccc(-c3ccccc3)cc2)c2cc(C(=O)O)ccc21`, the inhibition result in series [1] is “Active”. Also, the Activity result with MT4 [2] is “Non-toxic”; in the series on MT4 [3], “Toxic”. Besides, the Ki on Protease was determined as 21 µM. Turning to `CC1=N[C@H](CC(C)C)C(=O)N(CC(=O)OC(C)(C)C)c2cc(C(=O)OC(C)(C)C)ccc21`, the Ki at Protease is 119 µM. Same read-out and setting: then `CC1=N[C@H](CC(C)C)C(=O)Nc2cc(C(=O)OC(C)(C)C)ccc21`, with over 200 µM; and `CC1=N[C@@H](Cc2ccccc2)C(=O)N(Cc2ccc(C3CCCCC3)cc2)c2cc(C(=O)O)ccc21`, with 47 µM; and `CC1=N[C@H](CC(C)C)C(=O)N(Cc2ccncc2)c2cc(C(=O)OC(C)(C)C)ccc21`, with over 200 µM. On the same count and under the same terms, then `CC1=N[C@@H](CC(C)C)C(=O)N(Cc2ccc(C3CCCCC3)cc2)c2cc(C(=O)O)ccc21`, with 27 µM; and `CC1=N[C@H](CC(C)C)C(=O)N(Cc2ccccc2)c2cc(C(=O)OC(C)(C)C)ccc21`, with over 200 µM. On the same count and under the same terms, then `CCCCCCNC(=O)CN1C(=O)[C@@H](CC(C)C)N=C(C)c2ccc(C(=O)OC(C)(C)C)cc21`, with over 200 µM. As for `CCCCCCCCCCNC(=O)CN1C(=O)[C@@H](CC(C)C)N=C(C)c2ccc(C(=O)O)cc21`, the inhibition result in series [1] is “Active”. The Activity result was “Non-toxic” with MT4 [2] and “Toxic” with MT4 [3]. Further, the inhibitory constant (Ki) at Protease worked out at 11 µM. The like results for `CCCCCCCCCCCCCCCCNC(=O)CN1C(=O)[C@@H](CC(C)C)N=C(C)c2ccc(C(=O)O)cc21` were, in that order, “Active”, “Toxic”, “Toxic” and 11 µM.

`CC1=N[C@H](CC(C)C)C(=O)N(CC(=O)N2CCN(C(=O)OCc3ccccc3)CC2)c2cc(C(=O)O)ccc21`: the Ki on Protease stood at 81 µM. On the same count and under the same terms, the value for `CC1=NCC(=O)Nc2cc(C(=O)OC(C)(C)C)ccc21` was over 200 µM. Same read-out and setting: then `CC1=N[C@H](CC(C)C)C(=O)N(CC(=O)N2CCN(C(=O)OCC3c4ccccc4-c4ccccc43)CC2)c2cc(C(=O)OC(C)(C)C)ccc21`, with over 200 µM; and `CC1=N[C@H](CC(C)C)C(=O)N(Cc2ccc(C(C)(C)C)cc2)c2cc(C(=O)O)ccc21`, with 46 µM; and `CC1=N[C@H](CC(C)C)C(=O)N(CC(=O)NCCc2ccccc2)c2cc(C(=O)O)ccc21`, with 75 µM.

`CC1=N[C@H](CC(C)C)C(=O)Nc2cc(C(=O)O)ccc21`: the Ki at Protease is over 200 µM. On the same count and under the same terms, then `CC1=N[C@H](Cc2ccccc2)C(=O)Nc2cc(C(=O)OC(C)(C)C)ccc21`, with 88 µM; and `CCC(C)[C@@H]1N=C(C)c2ccc(C(=O)OC(C)(C)C)cc2NC1=O` (single isomer, unassigned), with over 200 µM; and `CC1=N[C@@H](Cc2ccccc2)C(=O)N(Cc2ccc(C3CCCCC3)cc2)c2cc(C(=O)OC(C)(C)C)ccc21`, with 54 µM. Turning to `CC1=N[C@H](CC(C)C)C(=O)N(CC(=O)NCCc2ccccc2)c2cc(C(=O)OC(C)(C)C)ccc21`, on Protease, the Ki turned out to be 95 µM. Consider `CC1=N[C@@H](CC(C)C)C(=O)Nc2cc(C(=O)O)ccc21`, for which the Ki at Protease was over 200 µM. Regarding `CC1=N[C@@H](Cc2ccccc2)C(=O)Nc2cc(C(=O)O)ccc21`, the inhibitory constant (Ki) at Protease is over 200 µM.

Take `CC1=N[C@@H](CC(C)C)C(=O)Nc2cc(C(=O)OC(C)(C)C)ccc21`: the Ki at Protease turned out to be 193 µM.

As for `CC1=N[C@H](CC(C)C)C(=O)N(Cc2ccc(-c3ccccc3)cc2)c2cc(C(=O)OC(C)(C)C)ccc21`, the Ki at Protease was 62 µM. The same measure, in the same setting: then `CC1=N[C@H](CC(C)C)C(=O)N(CC(C)C)c2cc(C(=O)OC(C)(C)C)ccc21`, with 89 µM; and `CC1=N[C@H](CC(C)C)C(=O)N(CC(=O)N2CCN(C(=O)OCc3ccccc3)CC2)c2cc(C(=O)OC(C)(C)C)ccc21`, with over 200 µM; and `CC1=N[C@H](CC(C)C)C(=O)N(CC(=O)N2CCNCC2)c2cc(C(=O)O)ccc21`, with over 200 µM.

With `CC1=NCC(=O)N(Cc2ccc(C3CCCCC3)cc2)c2cc(C(=O)O)ccc21`, the Ki on Protease was 85 µM.

`CCCCCCNC(=O)CN1C(=O)[C@@H](CC(C)C)N=C(C)c2ccc(C(=O)O)cc21`: the Ki on Protease came out at 75 µM.

Consider `CC1=N[C@H](CC(C)C)C(=O)N(CC(=O)N2CCN(C(=O)OC(C)(C)C)CC2)c2cc(C(=O)OC(C)(C)C)ccc21`, for which the Ki on Protease was 143 µM. Take `CC(C)C[C@H]1N=C(c2ccccc2)c2ccc(C(=O)O)cc2N(Cc2ccc(C3CCCCC3)cc2)C1=O`: the inhibition constant Ki on Protease was 68 µM. Same read-out and setting: then `CC1=N[C@H](Cc2ccccc2)C(=O)Nc2cc(C(=O)O)ccc21`, with over 200 µM. For the compound `CC1=N[C@@H](CC(C)C)C(=O)N(Cc2ccc(C3CCCCC3)cc2)c2cc(C(=O)OC(C)(C)C)ccc21`, at Protease, the Ki came to 76 µM.

Regarding `CC1=N[C@H](Cc2ccccc2)C(=O)N(Cc2ccc(C3CCCCC3)cc2)c2cc(C(=O)OC(C)(C)C)ccc21`, at Protease, the inhibitory constant (Ki) was found to be 131 µM. On the same count and under the same terms, then `CC1=N[C@H](CC(C)C)C(=O)N(Cc2ccc(C(C)(C)C)cc2)c2cc(C(=O)OC(C)(C)C)ccc21`, with 147 µM.

Consider `CC1=N[C@H](Cc2ccccc2)C(=O)N(Cc2ccc(C3CCCCC3)cc2)c2cc(C(=O)O)ccc21`, for which the inhibitory constant (Ki) at Protease amounted to 72 µM. Still for that read-out and setting: the value for `CC1=N[C@@H](C)C(=O)N(Cc2ccc(C3CCCCC3)cc2)c2cc(C(=O)OC(C)(C)C)ccc21` was 88 µM; that for `CC1=N[C@@H](C)C(=O)Nc2cc(C(=O)OC(C)(C)C)ccc21` was over 200 µM.

As for `CCC(C)[C@@H]1N=C(C)c2ccc(C(=O)O)cc2N(Cc2ccc(C3CCCCC3)cc2)C1=O` (single isomer, unassigned), the inhibition constant (Ki) on Protease turned out to be 53 µM. On the same count and under the same terms, the value for `CCCCCCCCCCCCCCCCNC(=O)CN1C(=O)[C@@H](CC(C)C)N=C(C)c2ccc(C(=O)OC(C)(C)C)cc21` was 165 µM; that for `CC1=N[C@@H](C)C(=O)N(Cc2ccc(C3CCCCC3)cc2)c2cc(C(=O)O)ccc21` was 56 µM. Same read-out and setting: the value for `CCC(C)[C@@H]1N=C(C)c2ccc(C(=O)OC(C)(C)C)cc2N(Cc2ccc(C3CCCCC3)cc2)C1=O` (single isomer, unassigned) was 108 µM; that for `CC1=N[C@H](CC(C)C)C(=O)N(Cc2ccc(C3CCCCC3)cc2)c2cc(C(=O)OC(C)(C)C)ccc21` was 65 µM. Still for that read-out and setting: then `CC1=N[C@H](CC(C)C)C(=O)N(CC(=O)O)c2cc(C(=O)O)ccc21`, with over 200 µM; and `CC1=N[C@H](CC(C)C)C(=O)N(Cc2ccncc2)c2cc(C(=O)O)ccc21`, with over 200 µM; and `CCC(C)[C@@H]1N=C(C)c2ccc(C(=O)O)cc2NC1=O` (single isomer, unassigned), with 158 µM. Turning to `CC1=NCC(=O)Nc2cc(C(=O)O)ccc21`, the Ki on Protease is 199 µM. `CC1=N[C@H](CC(C)C)C(=O)N(CC(C)C)c2cc(C(=O)O)ccc21`: at Protease, the inhibition constant (Ki) was over 200 µM.

Regarding `CC1=NCC(=O)N(Cc2ccc(C3CCCCC3)cc2)c2cc(C(=O)OC(C)(C)C)ccc21`, the Ki at Protease was 169 µM. Regarding `CC1=N[C@H](CC(C)C)C(=O)N(Cc2ccc(C3CCCCC3)cc2)c2cc(C(=O)O)ccc21`, in series [1], the inhibition result is “Active”. Besides, the Activity entry with MT4 [2] is on record as “Non-toxic”; with MT4 [3] it was “Toxic”. The inhibitory constant (Ki) on Protease came to 19 µM.
